Activity calls are given as the source filed them.
Key:
Format in all cases: functional, organism-based
[1] = tested on: Candida albicans; assay: Antifungal activity against Candida albicans at 3.5 to 1050 ug/L after 24 hrs by microdilution method
How it was run: (§1)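 Yeast microdilution in 24-well plates. Wells were seeded at OD600 0.1 and grown aerobically with the compound (range as in the assay line) for 24 h at 28 °C with agitation. Growth was read as OD600. Runs were in triplicate in YPD, malt extract (20 g/L), RPMI 1640, and YNB without amino acids.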

[2] = tested on: Candida albicans; assay: Antifungal activity against Candida albicans at 3.5 to 1050 ug/L after 24 hrs by YNB medium disc diffusion method in absence of amino acids
How it was run: (§2)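 Disk diffusion on yeast-seeded agar plates (20 g/L agar added), either malt extract medium or YNB without amino acids. Sterile 6 mm paper disks held varying amounts of compound, matching the liquid-assay concentrations. The growth-inhibition zone diameter was measured after 24 h at 28 °C.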

[3] = tested on: Saccharomyces cerevisiae; assay: Antifungal activity against Saccharomyces cerevisiae at 3.5 to 1050 ug/L after 24 hrs by YNB medium disc diffusion method in absence of amino acids; how it was run: as §2
[4] = tested on: Candida albicans; assay: Antifungal activity against Candida albicans at 3.5 to 1050 ug/L after 24 hrs by malt extract medium disc diffusion method; how it was run: as §2
[5] = tested on: Nakaseomyces glabratus; assay: Antifungal activity against Candida glabrata at 3.5 to 1050 ug/L after 24 hrs by YNB medium disc diffusion method in absence of amino acids; how it was run: as §2
[6] = tested on: Saccharomyces cerevisiae; assay: Antifungal activity against Saccharomyces cerevisiae at 3.5 to 1050 ug/L after 24 hrs by microdilution method; how it was run: as §1
[7] = tested on: Nakaseomyces glabratus; assay: Antifungal activity against Candida glabrata at 3.5 to 1050 ug/L after 24 hrs by microdilution method; how it was run: as §1
[8] = tested on: Saccharomyces cerevisiae; assay: Antifungal activity against Saccharomyces cerevisiae at 3.5 to 1050 ug/L after 24 hrs by malt extract medium disc diffusion method; how it was run: as §2
[9] = tested on: Nakaseomyces glabratus; assay: Antifungal activity against Candida glabrata at 3.5 to 1050 ug/L after 24 hrs by malt extract medium disc diffusion method; how it was run: as §2
[10] = tested on: Listeria innocua; assay: Antibacterial activity against Listeria innocua 2 to 10 ug/L after 24 hrs by Stephenson-Wetham medium disc diffusion method
How it was run: (§3)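 Agar diffusion. Sterile 6 mm paper disks carrying different amounts of compound were placed on Stephenson–Wetham agar (20 g/L agar) pre-seeded with the indicator bacterium. Amounts matched those of the liquid test. After 24 h at 37 °C, the diameter of the growth-inhibition zone was measured.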

[11] = tested on: Escherichia coli; assay: Antibacterial activity against Escherichia coli 2 to 10 ug/L after 24 hrs by microdilution method
[12] = tested on: Escherichia coli; assay: Antibacterial activity against Escherichia coli 2 to 10 ug/L after 24 hrs by Stephenson-Wetham medium disc diffusion method in absence of amino acids; how it was run: as §3
[13] = tested on: Pseudomonas aeruginosa; assay: Antibacterial activity against Pseudomonas aeruginosa 2 to 10 ug/L after 24 hrs by microdilution method
[14] = tested on: Escherichia coli; assay: Antibacterial activity against Escherichia coli 2 to 10 ug/L after 24 hrs by Stephenson-Wetham medium disc diffusion method; how it was run: as §3
[15] = tested on: Bacillus subtilis; assay: Antibacterial activity against Bacillus subtilis 2 to 10 ug/L after 24 hrs by Stephenson-Wetham medium disc diffusion method; how it was run: as §3
[16] = tested on: Pseudomonas aeruginosa; assay: Antibacterial activity against Pseudomonas aeruginosa 2 to 10 ug/L after 24 hrs by Stephenson-Wetham medium disc diffusion method in absence of amino acids; how it was run: as §3
[17] = tested on: Bacillus subtilis; assay: Antibacterial activity against Bacillus subtilis 2 to 10 ug/L after 24 hrs by microdilution method
[18] = tested on: Pseudomonas aeruginosa; assay: Antibacterial activity against Pseudomonas aeruginosa 2 to 10 ug/L after 24 hrs by Stephenson-Wetham medium disc diffusion method; how it was run: as §3
[19] = tested on: Listeria innocua; assay: Antibacterial activity against Listeria innocua 2 to 10 ug/L after 24 hrs by microdilution method
[20] = tested on: Bacillus subtilis; assay: Antibacterial activity against Bacillus subtilis 2 to 10 ug/L after 24 hrs by Stephenson-Wetham medium disc diffusion method in absence of amino acids; how it was run: as §3
[21] = tested on: Listeria innocua; assay: Antibacterial activity against Listeria innocua 2 to 10 ug/L after 24 hrs by Stephenson-Wetham medium disc diffusion method in absence of amino acids; how it was run: as §3

Measured: Activity

N=C(N)NCCC[C@H](N)C(=O)N[C@@H](/C=C\CP(=O)(O)O)C(=O)O
inactive: [1] | [2] | [3] | [4] | [5] | [6] | [7] | [8] | [9]

C[C@H](N)C(=O)N[C@@H](CC(=O)O)C(=O)N[C@@H](/C=C\CP(=O)(O)O)C(=O)O
not listed: [1] | [2] | [3] | [4] | [5] | [6] | [7] | [8] | [9]
inactive: all other assays above

— ChEMBL document CHEMBL2413044, “Synthesis and biological evaluation of potential threonine synthase inhibitors: Rhizocticin A and Plumbemycin A” (Bioorg Med Chem, 2013)
